SENP7 block: inhibitors of human SENP7 protease | Q9BQF6 | recombinant SENP7, Z-RLRGG-aminoluciferin luminescence, 40 min | inhibition, % at 5 µM | 1.5% of 330,000 active | AID 434973;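 active = inhibition above about 50% at the single test dose, limit read from the data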;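 also: plate controls were DMSO with enzyme for no effect and no enzyme buffer wells for full effect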
Target sequence (Q9BQF6 706-1050 limits assumed): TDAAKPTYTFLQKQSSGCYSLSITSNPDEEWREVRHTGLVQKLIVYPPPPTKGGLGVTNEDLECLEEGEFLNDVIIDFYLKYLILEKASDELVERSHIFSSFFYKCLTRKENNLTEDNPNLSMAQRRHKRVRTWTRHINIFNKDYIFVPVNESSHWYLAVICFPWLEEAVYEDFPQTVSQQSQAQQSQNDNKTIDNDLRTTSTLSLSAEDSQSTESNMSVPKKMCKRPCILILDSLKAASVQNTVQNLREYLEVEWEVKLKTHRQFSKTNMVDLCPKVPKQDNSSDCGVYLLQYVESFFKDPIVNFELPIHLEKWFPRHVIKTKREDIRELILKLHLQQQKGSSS
SENP1 inh: SENP1 (human) catalytic domain inhibition; Q9P0U3; recombinant SENP1 catalytic domain, CyPet-SUMO1-YPet FRET cleavage; inhibition, % at 10 µM; 0.21% of 360,000 active;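 active = inhibition at least 30% at 10 µM, raw YFP signal under a set limit, fluorescence ratio 0.5 to 1.5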;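 also: 0% = enzyme with DMSO and 100% = no enzyme wells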
Target sequence (Q9P0U3 419-644 limits assumed): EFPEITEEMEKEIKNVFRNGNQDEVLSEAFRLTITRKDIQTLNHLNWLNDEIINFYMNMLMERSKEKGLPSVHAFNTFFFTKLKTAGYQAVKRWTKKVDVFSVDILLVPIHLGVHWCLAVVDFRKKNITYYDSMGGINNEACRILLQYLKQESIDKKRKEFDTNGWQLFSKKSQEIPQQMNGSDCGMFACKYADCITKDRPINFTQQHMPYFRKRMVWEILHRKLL
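System: Recombinant human SENP1 catalytic domain, His6-tagged | Incubation: Enzyme reaction for 50 min at room temperature, dark | Medium: Tris pH 8 with BME, BSA, NP40 and catalase | Also added: 25 nM SUMO1 FRET substrate | Compound: 10 µM single point, 0.5% DMSO | Measured by: FRET fluorescence in CFP and YFP emission channels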
SENP6 block: inhibitors of human SENP6 protease | Q9GZR1 | Recombinant SENP6 catalytic domain, aminoluciferin luminescence | inhibition, % at 10 µM | 1.8% of 330,000 active | AID 2599;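 active = inhibition above about 50% at the single tested dose, limit read from the data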;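 also: plate controls were DMSO wells with enzyme for no effect and DMSO wells lacking enzyme for full effect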
SENP8 block-1: inhibitors of human SENP8 protease. Q96LD8. recombinant SENP8, Nedd8 substrate fluorescence. inhibition, % at 20 µM. 0.64% of 360,000 active. AID 602440; in the data active = inhibition mostly above about 40%, no sharp cut-off; inactive = mostly below about 27%
Platelet DG rel: platelet dense granule release activity. human platelet-rich plasma, SFLLRN dense granule ATP release, luminescence. inhibition, %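 (compounds screened at 7.5 µM in platelet-rich plasma)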. 0.22% of 300,000 active. AID 1663;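 active = mean replicate score, as percent of positive control, at or above 50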
SENP8 block-2: blocks the human protease SENP8; Q96LD8; purified SENP8, Z-RLRGG-aminoluciferin cleavage, luminescence; inhibition, % at 10 µM; 1.2% of 330,000 active; in the data active = inhibition above about 50%
SENP8 inh conf: confirmation of human SENP8 protease inhibitors. purified SENP8, Nedd8-AMC/pro-Nedd8 cleavage fluorescence, 30 min. shares compounds with SENP8 block-1. inhibition, % at 25 µM. 15% of 1,400 active; in the data active = inhibition mostly above about 39%, no sharp cut-off; inactive = mostly below about 34%
Starred values were filed as active, the others as inactive; i = inactive; . = no result given. Sampled rows, rich in hits. Any-hit rate of the full collection: about 2.6%.

SMILES	SENP7 block	SENP1 inh	SENP6 block	SENP8 block-1	Platelet DG rel	SENP8 block-2	SENP8 inh conf
Cc1cccc(N2C(=O)C(Cl)=C(N3CCOCC3)C2=O)c1	-12	6	0	46*	13	-4	2
COc1ccc(NC(=O)c2cccc(NC(=O)c3ccccc3)c2)cc1	10	1	10	7	-4	5	.
COc1cc([N+](=O)[O-])ccc1NC(=S)NNC(=O)c1ccc2c(c1)OCO2	12	1	34	10	6	6	.
O=C(NNc1ccccc1)Nc1cc(Cl)ccc1Cl	.	4	.	48*	.	.	10
Cc1ccc(-n2c(=O)cc(N3CCCCCC3)[nH]c2=O)cc1	6	2	-19	45*	49	-6	14
CSCC[C@H]1COC[C@@H](Cc2ccccc2)N1c1ccccc1	.	1	.	13	.	.	.
CC1(C)C(=O)C=CC(=O)C(C)(C)C(=O)C=CC(=O)C(C)(C)C2=CC=C(O2)C(C)(C)C(=O)C=CC1=O	.	7	.	48*	.	.	12
Cc1ccc(NC(=O)CN2C(=O)S/C(=C/c3ccc(-c4cccc(C(=O)O)c4)o3)C2=O)cc1	.	-29	.	-273	.	.	.
CS(=O)(=O)c1ccc(NC(=O)CCCc2nc3ccccc3c(=O)[nH]2)cc1	-9	-1	3	54*	-15	-6	19
Cc1ccc(OC(C)C(=O)N(Cc2cccs2)C2CCS(=O)(=O)C2)cc1C (stereo not given)	6	1	5	41*	-28	-11	8
COc1ccc(NC(=O)c2cc(S(=O)(=O)N3CCOCC3)cn2C)cc1Cl	-10	0	0	10	2	-2	.
Cc1nc2ccc(NC(=O)c3cc([N+](=O)[O-])cc([N+](=O)[O-])c3Cl)cc2s1	.	3	.	41*	.	.	26
CCN(CC)CC(=O)Nc1ccc2c(c1)N(C(=O)CN(CC)CC)c1ccccc1CC2	7	-2	7	40*	-6	4	55*
O=C(Nc1ccc(N2CCN(Cc3ccccc3)CC2)cc1)c1cccnc1	-5	0	-30	45*	-3	-1	18
N#CC(C(=O)c1ccccc1)=C1SCCS1	3	3	7	42*	-4	-2	9
COc1cc(NC(C)=O)c2ncccc2c1[N+](=O)[O-]	2	0	-1	48*	6	-12	8
NC(=O)CC(NC(=O)c1ccccc1)c1ccc(NCCc2ccc(Cl)cc2)c([N+](=O)[O-])c1 (stereo not given)	1	16	1	44*	-1	-5	-1
O=C(COc1cc(F)ccc1[N+](=O)[O-])Nc1cccc(S(=O)(=O)NC2=NCCC2)c1	-11	1	-8	9	.	-13	.
NC(=O)CC(NC(=O)c1ccccc1)c1ccc(NCc2ccc(F)c(F)c2)c([N+](=O)[O-])c1 (stereo not given)	-3	4	-13	23	-10	4	.
COCCNC(=S)N/N=C/c1ccc([N+](=O)[O-])cc1	-3	0	-21	43*	6	-7	23
O=c1cc(-c2ccc(O)c(O)c2)oc2cc(O)c(C3OC(CO)C(O)C(O)C3O)c(O)c12 (stereo not given)	-3	13	-6	1	1	-6	.
O=C1c2ccc3c4c(ccc(c24)C(=O)N1c1cccc(O)c1)C(=O)N(c1cccc(O)c1)C3=O	19	4	22	46*	7	6	46
O=[N+]([O-])c1ccc(N/N=C/c2cccc(O)c2O)c(S(=O)(=O)N2CCOCC2)c1	13	-55	-1	7	-4	8	.
CCCCOc1ccc(CSc2ncn[nH]2)cc1	17	-2	46	8	-8	9	.
COC(=O)c1cc(=O)nc(NN=C2c3ccccc3-c3ccccc32)s1	.	5	.	38*	.	.	25
SMILES	SENP7 block	SENP1 inh	SENP6 block	SENP8 block-1	Platelet DG rel	SENP8 block-2	SENP8 inh conf
COc1cc(N(C(C)=O)c2ccc(O)c(C(=O)O)c2)c2ncccc2c1	.	3	.	44*	.	.	61*
COc1ccc(N2CC(C(=O)Nc3ccccc3N3CCCC3)CC2=O)c(OC)c1 (stereo not given)	-6	2	-7	2	2	5	.
NC(=O)NCCC1=CCCCC1	-4	0	7	8	0	-5	.
CCSC(=O)N1c2ccc(OC)cc2C=CC1C#N (stereo not given)	.	-58	.	-368	.	.	.
CCCCN(C(C)=O)c1c(CC)nc2ccc(C(=O)NCCOc3ccc(OC)cc3)cn12	.	2	.	-113	.	.	.
Cc1ccc2ncccc2c1NC(=S)NC(=O)c1ccccc1	0	2	-20	12	7	-1	.
O=C1CC(N2CCOCC2)=NN1c1ccc([N+](=O)[O-])cc1	22	1	29	76*	7	16	46*
COC(=O)c1ccccc1-c1ccc(C(c2c(C)[nH][nH]c2=O)c2c(C)[nH][nH]c2=O)o1	12	1	27	50*	-2	20	42*
Cc1nccn1CC1CCc2c(c3ccccc3n2C)C1=O (stereo not given)	-12	1	-4	-6	1	6	.
COCc1c(C)cc(C)c(/C=N/O)c1C	0	-1	5	47*	3	8	10
Cc1cccc(/C=N/NC(=O)Cc2ccc(Cl)cc2)c1O	-1	1	-20	-19	2	16	.
CCOc1cc(C(=O)Nc2cc(C)on2)cc(OCC)c1OCC	-7	-1	-2	10	1	-2	.
COc1ccc(-c2csc(CCN3N=C(C)CC3=O)n2)cc1	4	-2	27	59*	-5	-4	62*
c1cc(C2OCCO2)cs1	.	1	.	21	.	.	.
CC(=O)OC1CC2(C)/C(=N\O)CCC2C2CCc3cc(O)ccc3C12 (stereo not given)	5	2	3	31	3	-2	.
CC[C@H](CO)Oc1cc(NCc2cccc(N)c2)c2ncn(C(C)C)c2c1	.	-42	.	56*	.	.	87*
COc1ccc2nc(NC(=O)c3ccccc3C(=O)O)sc2c1	-7	3	-19	10	3	-1	.
Cc1ccc(S(=O)(=O)Cc2ccc(C(=O)OCc3ccccc3)cc2)cc1	0	2	-13	12	0	6	.
O=C(NCc1nc(-c2ccc(Cl)cc2)no1)c1ccco1	3	-2	-2	-1	12	-8	.
CCC(=O)c1ccc(OCc2cn(CC(=O)c3ccc(O)cc3)nn2)cc1	.	2	.	32*	.	.	41*
COc1ccc(-c2nc(C#N)c(NCCCN(C)C)o2)cc1OC	5	-2	-23	-296	13	-4	.
On1c(-c2ccccc2)nc2ccccc21	-6	1	-29	-2	-6	-6	.
COC(=O)C(C)NC(=O)c1cn(-c2ccccc2OC)c(=O)c2ccccc12 (stereo not given)	2	0	-10	-7	6	-3	.
CCOc1ccccc1NC(=O)C1COc2ccccc2O1 (stereo not given)	3	1	-2	4	-2	-1	.

Screening results from PubChem.
